Experimental data as given in ChEMBL document CHEMBL3797061, “Characterizing the Covalent Targets of a Small Molecule Inhibitor of the Lysine Acetyltransferase P300” (ACS Med Chem Lett, 2016).
pIC50: −log10 of the molar value. One block for each molecule: values may come before it. Activity calls are given as the source filed them. The calls are words filed in the database; no cut-off is given here.

Legend:
[1] = biological target: Pyruvate kinase PKM (Homo sapiens) (UniProt P14618); experiment: Binding affinity to PKM in HEK293 proteomes assessed as spectral count ratio at 20 uM incubated for 16 hrs by TAMRA biotin-azide dye based LC-MS/MS analysis relative to control
Outline: (§1)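 HEK-293 proteome labeled with alkyne probe, then enriched and identified by LC–MS/MS. Spectral counts compared with a no-probe control.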

[2] = biological target: Alpha-enolase (Homo sapiens) (UniProt P06733); experiment: Binding affinity to ENO1 in HEK293 proteomes assessed as spectral count ratio at 20 uM incubated for 16 hrs by TAMRA biotin-azide dye based LC-MS/MS analysis relative to control; outline: as §1
Sequence of Alpha-enolase (Homo sapiens) (P06733 whole entry): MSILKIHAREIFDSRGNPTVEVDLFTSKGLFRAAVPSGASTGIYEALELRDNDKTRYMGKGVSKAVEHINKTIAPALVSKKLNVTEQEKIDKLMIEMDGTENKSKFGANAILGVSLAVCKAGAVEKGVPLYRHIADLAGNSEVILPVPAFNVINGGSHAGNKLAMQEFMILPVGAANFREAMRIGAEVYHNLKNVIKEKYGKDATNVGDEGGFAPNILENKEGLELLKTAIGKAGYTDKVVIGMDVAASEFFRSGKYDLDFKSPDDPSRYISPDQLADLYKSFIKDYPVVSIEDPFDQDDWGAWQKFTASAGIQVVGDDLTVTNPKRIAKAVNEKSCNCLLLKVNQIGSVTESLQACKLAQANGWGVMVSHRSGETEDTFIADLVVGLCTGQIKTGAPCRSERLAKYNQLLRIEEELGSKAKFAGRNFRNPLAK

HEK293 [3] = experiment: Binding affinity to HEK293 proteomes incubated for 16 hrs using TAMRA-azide dye by SDS-PAGE based fluorescence analysis; format: cell-based; details: Homo sapiens
Outline: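 HEK-293 cell lysate was incubated 16 h with alkyne probe (5–50 μM) and then conjugated to a fluorescent azide by Cu-catalysed [3+2] cycloaddition. Reactions were quenched in loading buffer without boiling. Proteins were resolved by SDS-PAGE and covalent labeling was imaged by in-gel fluorescence.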

[4] = biological target: Tubulin alpha-8 chain (Homo sapiens) (UniProt Q9NY65); experiment: Binding affinity to TUBA8 in HEK293 proteomes assessed as spectral count ratio at 20 uM incubated for 16 hrs by TAMRA biotin-azide dye based LC-MS/MS analysis relative to control; outline: as §1
[5] = biological target: Eukaryotic initiation factor 4A-I (Homo sapiens) (UniProt P60842); experiment: Binding affinity to EIF4A1 in HEK293 proteomes assessed as spectral count ratio at 20 uM incubated for 16 hrs by TAMRA biotin-azide dye based LC-MS/MS analysis relative to control; outline: as §1
[6] = biological target: 60 kDa heat shock protein, mitochondrial (Homo sapiens) (UniProt P10809); experiment: Binding affinity to HSPD1 in HEK293 proteomes assessed as spectral count ratio at 20 uM incubated for 16 hrs by TAMRA biotin-azide dye based LC-MS/MS analysis relative to control; outline: as §1
Sequence of 60 kDa heat shock protein, mitochondrial (Homo sapiens) (P10809 whole entry): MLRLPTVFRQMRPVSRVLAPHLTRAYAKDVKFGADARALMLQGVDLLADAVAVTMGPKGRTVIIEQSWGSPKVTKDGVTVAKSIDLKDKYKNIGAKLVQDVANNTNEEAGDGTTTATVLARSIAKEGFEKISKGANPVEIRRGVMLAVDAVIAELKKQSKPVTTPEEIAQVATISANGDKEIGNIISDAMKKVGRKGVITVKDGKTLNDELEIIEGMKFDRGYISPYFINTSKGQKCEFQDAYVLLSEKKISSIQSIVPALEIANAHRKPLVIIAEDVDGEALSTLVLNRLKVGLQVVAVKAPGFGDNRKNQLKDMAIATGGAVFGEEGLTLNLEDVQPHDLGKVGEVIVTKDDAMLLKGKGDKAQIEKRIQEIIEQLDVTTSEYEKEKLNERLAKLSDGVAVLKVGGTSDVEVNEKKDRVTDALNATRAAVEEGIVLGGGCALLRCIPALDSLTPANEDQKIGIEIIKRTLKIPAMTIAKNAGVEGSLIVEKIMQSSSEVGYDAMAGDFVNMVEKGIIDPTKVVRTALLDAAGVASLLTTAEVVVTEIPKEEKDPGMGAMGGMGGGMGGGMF

[7] = biological target: Tubulin alpha-1B chain (Homo sapiens) (UniProt P68363); experiment: Binding affinity to TUBA1B in HEK293 proteomes assessed as spectral count ratio at 20 uM incubated for 16 hrs by TAMRA biotin-azide dye based LC-MS/MS analysis relative to control; outline: as §1
Sequence of Tubulin alpha-1B chain (Homo sapiens) (P68363 whole entry, looked up): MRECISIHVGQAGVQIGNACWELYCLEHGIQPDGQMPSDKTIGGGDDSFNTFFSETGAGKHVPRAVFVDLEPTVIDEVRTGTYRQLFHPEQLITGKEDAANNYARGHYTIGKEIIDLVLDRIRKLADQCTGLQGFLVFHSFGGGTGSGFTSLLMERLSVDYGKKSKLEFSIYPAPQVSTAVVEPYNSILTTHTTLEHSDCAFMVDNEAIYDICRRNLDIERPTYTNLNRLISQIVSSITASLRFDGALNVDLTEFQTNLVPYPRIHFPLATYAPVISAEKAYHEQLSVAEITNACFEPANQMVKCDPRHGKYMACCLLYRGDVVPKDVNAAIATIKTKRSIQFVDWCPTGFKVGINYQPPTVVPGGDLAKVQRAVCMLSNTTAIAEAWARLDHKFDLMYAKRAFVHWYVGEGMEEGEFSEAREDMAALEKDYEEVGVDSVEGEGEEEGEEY

HEK293 [8] = experiment: Binding affinity to HEK293 proteomes assessed as compound-Cysteine adduct formation at 1 uM incubated for 24 hrs by LC-MS/MS analysis; format: cell-based; details: Homo sapiens
HEK293 [9] = experiment: Binding affinity to HEK293 proteomes at 1 uM incubated for 16 hrs using TAMRA-azide dye by SDS-PAGE based fluorescence analysis in presence of iodoacetamide; format: cell-based; details: Homo sapiens
Outline: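 Proteomes were preincubated with iodoacetamide before alkyne-probe treatment. Probe labeling then proceeded by click conjugation to a fluorescent azide, SDS-PAGE without boiling, and fluorescence imaging to test for cysteine-directed labeling.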

[10] = biological target: Tubulin beta-2A chain (Homo sapiens) (UniProt Q13885); experiment: Binding affinity to TUBB2A in HEK293 proteomes assessed as spectral count ratio at 20 uM incubated for 16 hrs by TAMRA biotin-azide dye based LC-MS/MS analysis relative to control; outline: as §1
[11] = biological target: Histone acetyltransferase p300 (Homo sapiens, UniProt Q09472); experiment: Inhibition of recombinant P300 catalytic domain (1284 to 1673 residues) (unknown origin) using FITC- histone H4 peptide (1 to 19 residues) as substrate by electrophoretic mobility shift assay
Sequence of Histone acetyltransferase p300 (Q09472 whole entry, the tested form may be a part): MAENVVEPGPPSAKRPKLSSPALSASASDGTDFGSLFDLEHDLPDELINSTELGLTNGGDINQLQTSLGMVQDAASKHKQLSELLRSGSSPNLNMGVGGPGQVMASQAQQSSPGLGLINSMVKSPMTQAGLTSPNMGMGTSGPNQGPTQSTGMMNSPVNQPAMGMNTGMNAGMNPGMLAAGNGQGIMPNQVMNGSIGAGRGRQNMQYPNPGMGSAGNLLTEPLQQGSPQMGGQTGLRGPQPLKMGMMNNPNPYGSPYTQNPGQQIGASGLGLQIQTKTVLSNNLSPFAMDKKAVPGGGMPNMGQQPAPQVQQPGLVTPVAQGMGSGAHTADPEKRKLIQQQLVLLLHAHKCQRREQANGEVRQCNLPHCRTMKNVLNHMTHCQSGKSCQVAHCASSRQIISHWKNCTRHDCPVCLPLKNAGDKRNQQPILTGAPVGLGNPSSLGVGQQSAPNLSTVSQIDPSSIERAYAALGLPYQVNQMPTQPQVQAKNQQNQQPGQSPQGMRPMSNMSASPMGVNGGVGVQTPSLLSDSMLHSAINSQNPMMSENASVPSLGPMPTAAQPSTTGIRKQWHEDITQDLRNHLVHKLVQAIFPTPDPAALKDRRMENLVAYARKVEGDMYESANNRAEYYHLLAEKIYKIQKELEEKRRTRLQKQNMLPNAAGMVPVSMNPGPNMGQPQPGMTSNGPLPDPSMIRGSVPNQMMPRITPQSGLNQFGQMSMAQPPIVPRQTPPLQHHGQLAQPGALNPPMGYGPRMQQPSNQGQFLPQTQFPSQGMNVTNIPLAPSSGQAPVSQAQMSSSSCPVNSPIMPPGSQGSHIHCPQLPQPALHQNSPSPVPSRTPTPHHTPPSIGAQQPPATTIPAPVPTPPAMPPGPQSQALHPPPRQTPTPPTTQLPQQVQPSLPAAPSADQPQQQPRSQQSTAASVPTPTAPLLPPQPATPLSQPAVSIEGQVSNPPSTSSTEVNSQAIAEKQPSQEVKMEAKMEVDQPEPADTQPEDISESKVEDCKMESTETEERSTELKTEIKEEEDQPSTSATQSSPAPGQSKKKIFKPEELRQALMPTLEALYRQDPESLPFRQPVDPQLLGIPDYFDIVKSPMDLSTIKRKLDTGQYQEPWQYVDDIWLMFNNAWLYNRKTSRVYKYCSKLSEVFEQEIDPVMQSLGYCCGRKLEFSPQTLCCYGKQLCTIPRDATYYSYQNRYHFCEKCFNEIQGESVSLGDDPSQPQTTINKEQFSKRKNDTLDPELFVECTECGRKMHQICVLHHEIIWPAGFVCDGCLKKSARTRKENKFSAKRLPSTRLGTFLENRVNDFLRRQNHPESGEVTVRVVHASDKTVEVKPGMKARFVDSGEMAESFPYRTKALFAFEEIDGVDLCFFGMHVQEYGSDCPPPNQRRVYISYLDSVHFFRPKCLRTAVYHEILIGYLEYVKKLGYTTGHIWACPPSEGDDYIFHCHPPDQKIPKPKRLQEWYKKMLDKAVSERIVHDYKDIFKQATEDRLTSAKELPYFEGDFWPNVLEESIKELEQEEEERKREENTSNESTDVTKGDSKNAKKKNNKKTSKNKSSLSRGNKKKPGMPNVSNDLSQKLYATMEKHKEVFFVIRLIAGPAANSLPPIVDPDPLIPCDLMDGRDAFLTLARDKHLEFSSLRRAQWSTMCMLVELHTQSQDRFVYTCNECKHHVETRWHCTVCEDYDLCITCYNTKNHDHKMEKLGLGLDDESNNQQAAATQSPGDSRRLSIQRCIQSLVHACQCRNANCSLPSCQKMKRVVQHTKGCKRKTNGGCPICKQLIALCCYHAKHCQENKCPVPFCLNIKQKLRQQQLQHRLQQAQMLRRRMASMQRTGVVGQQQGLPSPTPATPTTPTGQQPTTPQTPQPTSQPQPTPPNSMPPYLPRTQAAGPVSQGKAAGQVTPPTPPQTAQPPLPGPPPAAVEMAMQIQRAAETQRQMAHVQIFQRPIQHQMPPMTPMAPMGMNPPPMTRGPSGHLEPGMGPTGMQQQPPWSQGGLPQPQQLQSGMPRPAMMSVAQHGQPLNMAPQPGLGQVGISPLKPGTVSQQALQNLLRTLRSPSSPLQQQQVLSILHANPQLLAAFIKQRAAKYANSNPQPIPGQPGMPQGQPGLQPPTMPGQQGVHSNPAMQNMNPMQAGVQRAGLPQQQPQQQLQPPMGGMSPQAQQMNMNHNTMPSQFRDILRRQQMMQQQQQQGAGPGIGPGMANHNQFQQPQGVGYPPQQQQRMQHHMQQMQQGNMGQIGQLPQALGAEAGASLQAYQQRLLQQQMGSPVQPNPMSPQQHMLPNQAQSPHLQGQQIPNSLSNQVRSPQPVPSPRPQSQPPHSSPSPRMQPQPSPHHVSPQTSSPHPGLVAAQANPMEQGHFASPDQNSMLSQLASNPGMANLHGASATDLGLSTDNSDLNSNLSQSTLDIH

[12] = biological target: Tubulin beta-4A chain (Homo sapiens) (UniProt P04350); experiment: Binding affinity to TUBB4A in HEK293 proteomes assessed as spectral count ratio at 20 uM incubated for 16 hrs by TAMRA biotin-azide dye based LC-MS/MS analysis relative to control; outline: as §1
Sequence of Tubulin beta-4A chain (Homo sapiens) (P04350 whole entry): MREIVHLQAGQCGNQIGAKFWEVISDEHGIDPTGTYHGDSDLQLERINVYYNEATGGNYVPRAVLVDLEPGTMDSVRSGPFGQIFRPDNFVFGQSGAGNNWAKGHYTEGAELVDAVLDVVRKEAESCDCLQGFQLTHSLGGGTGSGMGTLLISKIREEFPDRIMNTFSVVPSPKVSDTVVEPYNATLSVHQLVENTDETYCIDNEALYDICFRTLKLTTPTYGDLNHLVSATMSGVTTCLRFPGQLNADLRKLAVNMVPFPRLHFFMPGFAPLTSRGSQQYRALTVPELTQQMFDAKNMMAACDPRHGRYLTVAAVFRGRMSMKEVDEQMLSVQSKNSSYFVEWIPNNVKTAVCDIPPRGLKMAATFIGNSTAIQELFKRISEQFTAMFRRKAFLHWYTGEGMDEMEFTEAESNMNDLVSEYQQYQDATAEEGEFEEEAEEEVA

[13] = biological target: Tubulin alpha-1A chain (Homo sapiens) (UniProt Q71U36); experiment: Binding affinity to TUBA1A in HEK293 proteomes assessed as spectral count ratio at 20 uM incubated for 16 hrs by TAMRA biotin-azide dye based LC-MS/MS analysis relative to control; outline: as §1
Sequence of Tubulin alpha-1A chain (Homo sapiens) (Q71U36 whole entry, looked up): as the sequence (P68363 whole entry, looked up) above, with S232G, S340T counted along it

[14] = biological target: Heat shock 70 kDa protein 1A/1B (Homo sapiens) (UniProt P0DMV8+P0DMV9); experiment: Binding affinity to HSPA1A/HSPA1B in HEK293 proteomes assessed as spectral count ratio at 20 uM incubated for 16 hrs by TAMRA biotin-azide dye based LC-MS/MS analysis relative to control; format: protein assay; outline: as §1
[15] = biological target: Heat shock protein HSP 90-beta (Homo sapiens) (UniProt P08238); experiment: Binding affinity to HSP90AB1 in HEK293 proteomes assessed as spectral count ratio at 20 uM incubated for 16 hrs by TAMRA biotin-azide dye based LC-MS/MS analysis relative to control; outline: as §1
Sequence of Heat shock protein HSP 90-beta (Homo sapiens) (P08238 whole entry): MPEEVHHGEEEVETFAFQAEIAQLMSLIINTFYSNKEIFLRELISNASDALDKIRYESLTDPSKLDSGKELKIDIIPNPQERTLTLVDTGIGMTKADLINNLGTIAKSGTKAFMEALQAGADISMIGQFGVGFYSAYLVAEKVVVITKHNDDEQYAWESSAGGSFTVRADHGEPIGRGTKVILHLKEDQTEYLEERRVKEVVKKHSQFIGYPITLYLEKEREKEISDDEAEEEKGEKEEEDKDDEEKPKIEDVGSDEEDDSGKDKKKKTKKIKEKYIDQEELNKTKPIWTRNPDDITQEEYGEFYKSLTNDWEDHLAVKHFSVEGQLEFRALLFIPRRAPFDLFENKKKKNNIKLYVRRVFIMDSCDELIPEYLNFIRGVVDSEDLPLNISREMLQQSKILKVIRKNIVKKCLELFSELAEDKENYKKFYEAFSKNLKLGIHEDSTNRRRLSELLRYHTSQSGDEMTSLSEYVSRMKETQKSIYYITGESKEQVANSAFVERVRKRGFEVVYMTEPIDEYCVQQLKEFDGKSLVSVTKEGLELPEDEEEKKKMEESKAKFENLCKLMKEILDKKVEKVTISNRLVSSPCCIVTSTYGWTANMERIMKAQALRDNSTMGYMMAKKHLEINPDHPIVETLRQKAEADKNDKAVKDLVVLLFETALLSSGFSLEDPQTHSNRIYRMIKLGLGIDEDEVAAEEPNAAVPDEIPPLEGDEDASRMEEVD

[16] = biological target: Tubulin beta-5 chain (Homo sapiens) (UniProt P07437); experiment: Binding affinity to TUBB in HEK293 proteomes assessed as spectral count ratio at 20 uM incubated for 16 hrs by TAMRA biotin-azide dye based LC-MS/MS analysis relative to control; outline: as §1
[17] = biological target: D-3-phosphoglycerate dehydrogenase (Homo sapiens) (UniProt O43175); experiment: Binding affinity to PHGDH in HEK293 proteomes at 20 uM incubated for 16 hrs by TAMRA biotin-azide dye based LC-MS/MS analysis; format: cell-based; outline: as §1
[18] = biological target: Elongation factor 1-alpha 1 (Homo sapiens) (UniProt P68104); experiment: Binding affinity to EEF1A1 in HEK293 proteomes assessed as spectral count ratio at 20 uM incubated for 16 hrs by TAMRA biotin-azide dye based LC-MS/MS analysis relative to control; outline: as §1
[19] = biological target: Creatine kinase B-type (Homo sapiens) (UniProt P12277); experiment: Binding affinity to CKB in HEK293 proteomes assessed as spectral count ratio at 20 uM incubated for 16 hrs by TAMRA biotin-azide dye based LC-MS/MS analysis relative to control; outline: as §1
[20] = biological target: Actin, cytoplasmic 1 (Homo sapiens) (UniProt P60709); experiment: Binding affinity to ACTB in HEK293 proteomes assessed as spectral count ratio at 20 uM incubated for 16 hrs by TAMRA biotin-azide dye based LC-MS/MS analysis relative to control; outline: as §1
[21] = biological target: Heterogeneous nuclear ribonucleoprotein H (Homo sapiens) (UniProt P31943); experiment: Binding affinity to HNRNPH1 in HEK293 proteomes at 20 uM incubated for 16 hrs by TAMRA biotin-azide dye based LC-MS/MS analysis; format: cell-based; outline: as §1
[22] = biological target: Tubulin alpha-1C chain (Homo sapiens) (UniProt Q9BQE3); experiment: Binding affinity to TUBA1C in HEK293 proteomes assessed as spectral count ratio at 20 uM incubated for 16 hrs by TAMRA biotin-azide dye based LC-MS/MS analysis relative to control; outline: as §1
Tubulin (Sus scrofa) = Tubulin (Sus scrofa) (UniProt P02554+P02550); experiment: Inhibition of porcine brain tubulin polymerization assessed as decrease in rate of microtubule formation incubated up to 1 hr by fluorescence analysis
Outline: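 Porcine tubulin was preincubated with compound and polymerization was then followed by a fluorescence assay. Read-outs were the rate of microtubule formation and final polymer mass. CaCl2 served as the positive control for inhibition.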

fold change (FC) [1]: 16
fold change (FC) [2]: 7
Activity (HEK293 [3]): Dose-dependent effect
fold change (FC) [4]: 64
fold change (FC) [5]: 17
fold change (FC) [6]: 24
fold change (FC) [7]: 25
Activity (HEK293 [8]): Active
Activity (HEK293 [9]): inactive
fold change (FC) [10]: 25
pIC50 [11]: 4.85
fold change (FC) [12]: 19
fold change (FC) [13]: 25
fold change (FC) [14]: 8
fold change (FC) [15]: 16
fold change (FC) [16]: 36
Activity [17]: Active
fold change (FC) [18]: 12
fold change (FC) [19]: 9
fold change (FC) [20]: 4
Activity [21]: Active
fold change (FC) [22]: 25
Compound: C#CCNC(=O)c1ccc(N2N=C(C)/C(=C/c3ccc(-c4cc(C)c(C)cc4[N+](=O)[O-])o3)C2=O)cc1

inhibition (Tubulin (Sus scrofa)): Dose-dependent effect
Compound: CC1=NN(c2ccc(C(=O)O)cc2)C(=O)/C1=C\c1ccc(-c2cc(C)c(C)cc2[N+](=O)[O-])o1
